ChEMBL document CHEMBL4350961, “Discovery of Pyrrolo[3,2- d]pyrimidin-4-one Derivatives as a New Class of Potent and Cell-Active Inhibitors of P300/CBP-Associated Factor Bromodomain” (J Med Chem, 2019)
Active and inactive are the calls of the source.

Columns and labels:
[1] = target: Bromodomain testis-specific protein (Homo sapiens) (UniProt Q58F21); experiment: Binding affinity to human partial length BRDT bromodomain 2 (K250 to E382 residues) expressed in bacterial expression system at 1 uM by BROMOscan assay
Procedure, shortened: (§1)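 BROMOscan bromodomain cross-screen run by an outside service, compound at 1 µM against 32 recombinant bromodomains. Binding given as percent of control.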

[2] = target: SWI/SNF-related matrix-associated actin-dependent regulator of chromatin subfamily A member 2 (Homo sapiens) (UniProt P51531); experiment: Binding affinity to human partial length SMARCA2 (S1377 to Q1486 residues) expressed in bacterial expression system at 1 uM by BROMOscan assay; procedure, shortened: as §1
[3] = target: Tyrosine-protein kinase ABL2 (Homo sapiens) (UniProt P42684); experiment: Inhibition of recombinant human ARG (38 to end residues) at 10 uM using EAIYAAPFAKKK as substrate measured after 40 mins in presence of [gamma33P]ATP by scintillation counting method
[4] = target: Calcium/calmodulin-dependent protein kinase type II subunit delta (Homo sapiens) (UniProt Q13557); experiment: Inhibition of recombinant full-length human CaMK2delta at 10 uM using calmodulin as substrate measured after 40 mins in presence of [gamma33P]ATP by scintillation counting method
Homo sapiens [5] = species: Homo sapiens; experiment: Inhibition of recombinant human DDR1 V833L mutant (492 to end residues) at 10 uM using KKKSPGEYVNIEFG as substrate measured after 40 mins in presence of [gamma33P]ATP by scintillation counting method
[6] = target: Ephrin type-A receptor 7 (Homo sapiens) (UniProt Q15375); experiment: Inhibition of recombinant human EphA7 (613 to 909 residues) at 10 uM using KTFCGTPEYLAPEVRREPRILSEEEQEMFRDFDYIADWC as substrate measured after 40 mins in presence of [gamma33P]ATP by scintillation counting method
Ephrin type-A receptor 7 (Homo sapiens), sequence (Q15375 28-998 limits assumed): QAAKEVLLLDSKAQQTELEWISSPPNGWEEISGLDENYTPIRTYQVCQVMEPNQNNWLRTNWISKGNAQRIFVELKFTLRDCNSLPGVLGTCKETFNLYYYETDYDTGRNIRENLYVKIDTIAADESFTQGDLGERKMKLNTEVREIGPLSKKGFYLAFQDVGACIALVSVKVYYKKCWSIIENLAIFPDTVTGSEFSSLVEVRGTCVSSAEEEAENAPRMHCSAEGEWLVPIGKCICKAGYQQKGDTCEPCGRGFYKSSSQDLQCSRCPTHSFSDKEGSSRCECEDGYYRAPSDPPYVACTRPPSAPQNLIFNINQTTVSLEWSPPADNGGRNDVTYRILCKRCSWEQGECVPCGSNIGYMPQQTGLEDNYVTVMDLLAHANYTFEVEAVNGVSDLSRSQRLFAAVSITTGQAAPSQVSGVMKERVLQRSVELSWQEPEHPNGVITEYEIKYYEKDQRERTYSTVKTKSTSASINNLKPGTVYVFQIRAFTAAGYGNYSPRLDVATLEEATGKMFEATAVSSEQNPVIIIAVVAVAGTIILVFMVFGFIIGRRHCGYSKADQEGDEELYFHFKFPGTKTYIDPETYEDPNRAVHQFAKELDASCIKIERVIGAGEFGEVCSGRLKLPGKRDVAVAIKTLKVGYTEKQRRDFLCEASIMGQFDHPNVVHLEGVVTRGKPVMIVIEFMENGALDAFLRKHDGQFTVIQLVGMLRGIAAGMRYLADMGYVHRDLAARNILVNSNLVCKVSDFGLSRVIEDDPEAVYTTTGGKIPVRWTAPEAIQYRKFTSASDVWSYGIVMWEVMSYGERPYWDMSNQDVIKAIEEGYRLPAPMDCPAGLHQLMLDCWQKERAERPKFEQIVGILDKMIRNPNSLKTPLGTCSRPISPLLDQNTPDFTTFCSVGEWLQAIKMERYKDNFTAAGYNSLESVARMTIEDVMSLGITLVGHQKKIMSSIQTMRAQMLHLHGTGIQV

[7] = target: Ephrin type-A receptor 8 (Homo sapiens) (UniProt P29322); experiment: Inhibition of recombinant human EphA8 (615 to 911 residues) at 10 uM using KTFCGTPEYLAPEVRREPRILSEEEQEMFRDFDYIADWC as substrate measured after 40 mins in presence of [gamma33P]ATP by scintillation counting method
[8] = target: Fibroblast growth factor receptor 3 (Homo sapiens) (UniProt P22607); experiment: Inhibition of recombinant human FGFR3 (447 to 761 residues) at 10 uM using poly(Glu, Tyr) 4:1 as substrate measured after 40 mins in presence of [gamma33P]ATP by scintillation counting method
[9] = target: Rhodopsin kinase GRK1 (Homo sapiens) (UniProt Q15835); experiment: Inhibition of recombinant full-length human GRK1 at 10 uM using KKKKERLLDDRHDSGLDSMKDEE as substrate measured after 40 mins in presence of [gamma33P]ATP by scintillation counting method
Rhodopsin kinase GRK1 (Homo sapiens), sequence (Q15835 whole entry, the tested form may be a part): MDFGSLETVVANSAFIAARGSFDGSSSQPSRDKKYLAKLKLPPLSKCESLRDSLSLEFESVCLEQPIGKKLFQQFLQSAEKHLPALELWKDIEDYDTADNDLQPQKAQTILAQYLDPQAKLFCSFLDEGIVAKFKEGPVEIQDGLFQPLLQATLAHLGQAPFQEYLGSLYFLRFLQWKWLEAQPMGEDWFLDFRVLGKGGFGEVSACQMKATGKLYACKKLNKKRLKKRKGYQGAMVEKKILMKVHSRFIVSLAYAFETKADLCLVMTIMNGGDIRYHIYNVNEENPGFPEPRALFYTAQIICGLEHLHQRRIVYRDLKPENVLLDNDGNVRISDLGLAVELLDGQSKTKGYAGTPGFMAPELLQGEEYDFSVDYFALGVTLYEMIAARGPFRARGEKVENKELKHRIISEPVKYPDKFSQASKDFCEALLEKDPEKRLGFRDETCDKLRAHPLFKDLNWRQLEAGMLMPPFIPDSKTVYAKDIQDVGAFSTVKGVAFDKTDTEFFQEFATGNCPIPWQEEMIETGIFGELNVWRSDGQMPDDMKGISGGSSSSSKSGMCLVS

[10] = target: Mitogen-activated protein kinase kinase kinase kinase 4 (Homo sapiens) (UniProt O95819); experiment: Inhibition of recombinant human MAP4K4 (1 to 328 residues) at 10 uM using RLGRDKYKTLRQIRQ as substrate measured after 40 mins in presence of [gamma33P]ATP by scintillation counting method
[11] = system: Hepatocyte growth factor receptor (Homo sapiens), P08581 [D1228H]; experiment: Inhibition of recombinant human MET A1209G/V1290L/D1246H mutant (974 to end residues) at 10 uM using KKKGQEEEYVFIE as substrate measured after 40 mins in presence of [gamma33P]ATP by scintillation counting method
[12] = target: Platelet-derived growth factor receptor beta (Homo sapiens) (UniProt P09619); experiment: Inhibition of recombinant human PDGFRbeta (557 to end residues) at 10 uM using poly(Glu, Tyr) 4:1 as substrate measured after 40 mins in presence of [gamma33P]ATP by scintillation counting method
[13] = system: Serine/threonine-protein kinase D1 (Homo sapiens), Q15139 [UNDEFINED MUTATION]; experiment: Inhibition of recombinant full-length human PKCmu R135A mutant at 10 uM using KKLNRTLSVA as substrate measured after 40 mins in presence of [gamma33P]ATP by scintillation counting method
Serine/threonine-protein kinase D1 (Homo sapiens), Q15139 [UNDEFINED MUTATION], sequence (Q15139 whole entry, looked up, stated change not applied): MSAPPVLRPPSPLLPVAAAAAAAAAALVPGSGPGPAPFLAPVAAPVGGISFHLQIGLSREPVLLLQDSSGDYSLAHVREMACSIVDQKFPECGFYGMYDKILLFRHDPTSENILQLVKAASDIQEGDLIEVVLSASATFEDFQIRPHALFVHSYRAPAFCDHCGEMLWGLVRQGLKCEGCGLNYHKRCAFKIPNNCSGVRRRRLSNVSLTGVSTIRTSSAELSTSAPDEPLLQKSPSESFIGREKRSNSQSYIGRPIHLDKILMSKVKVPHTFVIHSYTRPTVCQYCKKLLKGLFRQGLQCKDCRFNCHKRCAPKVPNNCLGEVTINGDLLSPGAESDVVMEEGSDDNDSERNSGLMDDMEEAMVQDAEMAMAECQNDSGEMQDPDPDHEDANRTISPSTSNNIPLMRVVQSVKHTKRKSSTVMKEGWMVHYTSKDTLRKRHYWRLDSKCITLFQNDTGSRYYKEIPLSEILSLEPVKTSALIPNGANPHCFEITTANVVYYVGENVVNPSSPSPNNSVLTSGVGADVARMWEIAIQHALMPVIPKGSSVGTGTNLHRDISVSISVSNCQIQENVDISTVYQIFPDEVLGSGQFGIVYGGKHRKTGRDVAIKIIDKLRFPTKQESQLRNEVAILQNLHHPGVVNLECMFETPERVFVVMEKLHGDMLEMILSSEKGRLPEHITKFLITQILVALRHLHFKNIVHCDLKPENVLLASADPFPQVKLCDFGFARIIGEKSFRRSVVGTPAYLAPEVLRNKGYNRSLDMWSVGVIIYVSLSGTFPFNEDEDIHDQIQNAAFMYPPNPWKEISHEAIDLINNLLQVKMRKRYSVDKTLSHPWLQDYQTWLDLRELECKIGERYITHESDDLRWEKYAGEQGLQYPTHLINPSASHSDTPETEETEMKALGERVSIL

[14] = system: Proto-oncogene tyrosine-protein kinase receptor Ret (Homo sapiens), P07949 [V804L]; experiment: Inhibition of human Ret V804L mutant (658 to end residues) using KKKSPGEYVNIEFG as substrate measured after 40 mins in presence of [gamma33P]ATP by scintillation counting method
Procedure, shortened: (§2)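 Kinase panel of 422 kinases screened by Eurofins KinaseProfiler at a single test-compound concentration of 10 µM.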

[15] = target: Serine/threonine-protein kinase 25 (Homo sapiens) (UniProt O00506); experiment: Inhibition of human STK25 (1 to 308 residues) using RLGRDKYKTLRQIRQ as substrate measured after 40 mins in presence of [gamma33P]ATP by scintillation counting method; procedure, shortened: as §2
Serine/threonine-protein kinase 25 (Homo sapiens), sequence (O00506 whole entry, looked up, the tested form may be a part): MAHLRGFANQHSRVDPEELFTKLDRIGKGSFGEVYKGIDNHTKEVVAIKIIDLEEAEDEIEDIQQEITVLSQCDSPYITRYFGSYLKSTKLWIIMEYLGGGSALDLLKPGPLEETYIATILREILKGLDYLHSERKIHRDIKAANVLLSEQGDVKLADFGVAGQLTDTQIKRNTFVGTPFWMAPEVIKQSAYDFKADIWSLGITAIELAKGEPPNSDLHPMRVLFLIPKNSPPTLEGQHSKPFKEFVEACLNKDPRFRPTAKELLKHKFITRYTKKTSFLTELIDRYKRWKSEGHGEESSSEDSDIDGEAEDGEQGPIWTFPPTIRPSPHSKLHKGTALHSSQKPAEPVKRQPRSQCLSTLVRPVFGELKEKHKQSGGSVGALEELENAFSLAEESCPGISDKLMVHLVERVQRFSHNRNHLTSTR

[16] = target: Serine/threonine-protein kinase 32B (Homo sapiens) (UniProt Q9NY57); experiment: Inhibition of recombinant full-length human STK32B at 10 uM using casein as substrate measured after 120 mins in presence of [gamma33P]ATP by scintillation counting method
Serine/threonine-protein kinase 32B (Homo sapiens), sequence (Q9NY57 whole entry): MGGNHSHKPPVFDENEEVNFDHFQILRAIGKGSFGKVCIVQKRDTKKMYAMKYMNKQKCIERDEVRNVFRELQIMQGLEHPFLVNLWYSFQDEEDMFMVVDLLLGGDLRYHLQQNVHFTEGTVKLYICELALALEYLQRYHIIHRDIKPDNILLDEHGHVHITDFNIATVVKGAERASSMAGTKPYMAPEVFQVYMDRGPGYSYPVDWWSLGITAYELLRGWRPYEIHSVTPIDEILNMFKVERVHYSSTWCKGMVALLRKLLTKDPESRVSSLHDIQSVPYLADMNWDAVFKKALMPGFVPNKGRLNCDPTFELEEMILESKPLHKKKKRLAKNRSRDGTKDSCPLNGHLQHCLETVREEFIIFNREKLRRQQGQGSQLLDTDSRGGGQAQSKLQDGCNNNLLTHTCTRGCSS

Homo sapiens [17] = species: Homo sapiens; experiment: Inhibition of human activated Tec F514V mutant (174 to end residues) using EFPIYDFLPAKKK as substrate measured after 40 mins in presence of [gamma33P]ATP by scintillation counting method
[18] = target: Serine/threonine-protein kinase tousled-like 1 (Homo sapiens) (UniProt Q9UKI8); experiment: Inhibition of recombinant full-length human TLK1 at 10 uM using casein as substrate measured after 40 mins in presence of [gamma33P]ATP by scintillation counting method
[19] = target: Non-receptor tyrosine-protein kinase TYK2 (Homo sapiens) (UniProt P29597); experiment: Inhibition of human TYK2 (875 to end residues) using GGMEDIYFEFMGGKKK as substrate measured after 40 mins in presence of [gamma33P]ATP by scintillation counting method
[20] = target: Serine/threonine-protein kinase ULK1 (Homo sapiens) (UniProt O75385); experiment: Inhibition of human ULK1 (1 to 314 residues) using casein as substrate measured after 40 mins in presence of [gamma33P]ATP by scintillation counting method
Serine/threonine-protein kinase ULK1 (Homo sapiens), sequence (O75385 whole entry, the tested form may be a part): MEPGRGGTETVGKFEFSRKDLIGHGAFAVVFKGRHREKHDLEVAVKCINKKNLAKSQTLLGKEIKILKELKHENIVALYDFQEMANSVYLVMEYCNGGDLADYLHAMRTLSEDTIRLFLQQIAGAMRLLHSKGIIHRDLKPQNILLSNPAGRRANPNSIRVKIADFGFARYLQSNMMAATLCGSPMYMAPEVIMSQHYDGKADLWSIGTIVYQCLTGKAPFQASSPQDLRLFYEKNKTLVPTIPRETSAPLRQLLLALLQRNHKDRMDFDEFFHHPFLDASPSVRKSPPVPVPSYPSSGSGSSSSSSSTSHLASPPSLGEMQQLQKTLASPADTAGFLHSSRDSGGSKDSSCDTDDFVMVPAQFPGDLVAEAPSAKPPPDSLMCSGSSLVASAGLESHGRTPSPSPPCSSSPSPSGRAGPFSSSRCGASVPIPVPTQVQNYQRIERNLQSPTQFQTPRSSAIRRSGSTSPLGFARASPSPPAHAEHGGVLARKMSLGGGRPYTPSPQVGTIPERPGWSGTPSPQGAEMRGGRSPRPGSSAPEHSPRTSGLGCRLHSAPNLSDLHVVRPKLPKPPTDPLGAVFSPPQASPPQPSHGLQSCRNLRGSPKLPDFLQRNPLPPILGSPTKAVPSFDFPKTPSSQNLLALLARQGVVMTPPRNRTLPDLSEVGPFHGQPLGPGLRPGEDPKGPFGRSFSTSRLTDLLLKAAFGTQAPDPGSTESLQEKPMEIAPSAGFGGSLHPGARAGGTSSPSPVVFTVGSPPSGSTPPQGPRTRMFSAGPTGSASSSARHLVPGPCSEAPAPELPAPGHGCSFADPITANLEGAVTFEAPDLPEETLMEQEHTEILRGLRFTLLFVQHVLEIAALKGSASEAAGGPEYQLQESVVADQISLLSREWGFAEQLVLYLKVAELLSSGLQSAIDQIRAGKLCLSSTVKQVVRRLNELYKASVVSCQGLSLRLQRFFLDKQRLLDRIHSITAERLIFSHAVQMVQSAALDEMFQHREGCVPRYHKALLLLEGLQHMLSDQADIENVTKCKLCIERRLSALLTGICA

Mus musculus [21] = species: Mus musculus; experiment: Inhibition of recombinant full-length mouse PI3K p110alpha/p65alpha (1 to 571 residues) at 10 uM using phosphatidylinositol-4, 5-bisphosphate as substrate measured after 40 mins by HTRF assay
Mus musculus [22] = species: Mus musculus; experiment: Inhibition of recombinant full-length mouse PI3K p110beta/p85beta R123L mutant at 10 uM using phosphatidylinositol-4, 5-bisphosphate as substrate measured after 40 mins by HTRF assay
[23] = target: Phosphatidylinositol 5-phosphate 4-kinase type-2 alpha (Homo sapiens) (UniProt P48426); experiment: Inhibition of recombinant full-length human PIP4K2alpha at 10 uM using phosphatidylinositol 5-phosphate as substrate measured after 40 mins by HTRF assay
Phosphatidylinositol 5-phosphate 4-kinase type-2 alpha (Homo sapiens), sequence (P48426 whole entry): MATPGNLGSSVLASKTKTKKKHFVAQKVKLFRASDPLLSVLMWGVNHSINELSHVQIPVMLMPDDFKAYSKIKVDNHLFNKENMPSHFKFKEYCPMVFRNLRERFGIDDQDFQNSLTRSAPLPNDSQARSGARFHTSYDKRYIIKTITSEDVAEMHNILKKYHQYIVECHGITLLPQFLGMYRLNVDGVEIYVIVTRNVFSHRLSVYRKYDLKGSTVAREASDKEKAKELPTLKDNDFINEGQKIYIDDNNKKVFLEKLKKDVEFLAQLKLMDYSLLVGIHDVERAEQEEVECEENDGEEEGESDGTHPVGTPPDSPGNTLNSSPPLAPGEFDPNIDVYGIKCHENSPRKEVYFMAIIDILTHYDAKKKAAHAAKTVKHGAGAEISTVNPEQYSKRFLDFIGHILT

CN1C[C@H](Nc2nc3cc[nH]c3c(=O)n2C)C[C@H](c2ccc3c(c2)OCCO3)C1
inactive: Activity [1] | Activity [2] | inhibition [3] | inhibition [4] | inhibition (Homo sapiens [5]) | inhibition [6] | inhibition [7] | inhibition [8] | inhibition [9] | inhibition [10] | inhibition [11] | inhibition [12] | inhibition [13] | inhibition [14] | inhibition [15] | inhibition [16] | inhibition (Homo sapiens [17]) | inhibition [18] | inhibition [19] | inhibition [20] | inhibition (Mus musculus [21]) | inhibition (Mus musculus [22]) | inhibition [23]
